Laboratory results as given in ChEMBL document CHEMBL3593197, “Development of novel DIF-1 derivatives that selectively suppress innate immune responses” (Bioorg Med Chem, 2015).
Activity calls are given as the source filed them. No cut-off for these calls is given here.

Key:
[1] = system: Drosophila; assay: Immunosuppressive activity in Drosophila S2 cells expressing att-luc reporter gene assessed as inhibition of peptidoglycan-induced attacin production pre-treated for 1.5 hrs before peptidoglycan stimulation for 8 hrs by luciferase reporter gene assay; type: functional
Method in brief: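 S2 cells stably carrying an attacin-promoter luciferase reporter were pre-treated with a concentration series of compound for 1.5 h. They were then stimulated with 100 ng/mL peptidoglycan. After 8 h, cells were lysed and luciferase luminescence was read. IC50 is the concentration lowering signal to 50% of the peptidoglycan-only control. Mean ± SD of four independent experiments.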

[2] = Cytotoxicity against Drosophila S2 assessed as reduction in cell proliferation by WST8 assay; conditions: Drosophila S2 cells
Method in brief: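 S2 cells exposed to a concentration series of compound for 24 h; proliferation read by colorimetric WST-8 conversion. CC50 is the concentration reducing proliferation to 50% of DMSO control. Mean ± SD of four independent experiments.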

[3] = system: Drosophila; assay: Selectivity index, ratio of CC50 for Drosophila S2 by WST8 assay to IC50 for immunosuppressive activity in Drosophila S2 cells expressing att-luc reporter gene assessed as inhibition of attacin production; type: functional
Method in brief: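 The ratio is CC50 divided by IC50. CC50 comes from 24 h WST-8 proliferation of S2 cells, relative to DMSO. IC50 comes from 8 h luciferase signal in peptidoglycan-stimulated (100 ng/mL) S2 att-luc reporter cells pre-treated 1.5 h. Both were derived from concentration series.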

[4] = system: Jurkat; assay: Cytotoxicity against human Jurkat cells assessed as reduction in cell viability at 5 uM by MTT assay; type: cell-based
Method in brief: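 Jurkat cells pre-incubated 30 min with 5 µM compound or 0.1% DMSO vehicle, then incubated under the same conditions as the IL-2 assay (ConA added, 12 h). Viable cells were measured by MTT assay as percent of control. Mean ± SD of three independent experiments.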

[5] = system: Jurkat; assay: Immunosuppressive activity in human Jurkat cells assessed as inhibition of ConA-induced IL2 production at 5 uM pre-treated for 30 mins before ConA stimulation for 12 hrs by immunoassay; type: functional, cell-based
Method in brief: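 ConA was added to a final 25 µg/mL and cells were incubated a further 12 h. Secreted IL-2 in the culture medium was quantified by anti-human IL-2 sandwich immunoassay, in duplicate wells. Mean ± SD of three independent experiments.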

Row | Structure (SMILES) | IC50 [1] | CC50 [2] | Ratio CC50/IC50 [3] | inhibition [1] | Activity [4] | inhibition [5]
1 | CCCCCC(=O)c1c(OC)c(Cl)c(OC)c(Cl)c1OC | 18.9 µM | 148 µM | 7.8 | – | – | –
2 | CCCCCC(=O)c1c(O)c(Cl)c(OC)c(Cl)c1O | 4.6 µM | 22.5 µM | 4.9 | Dose-dependent effect | – | –
3 | CCCCCCCC(=O)c1c(OC)c(Cl)c(OC)c(Cl)c1OC | 15.3 µM | 51.4 µM | 3.4 | – | – | –
4 | CCCCCCCC(=O)c1c(O)c(Cl)c(O)c(Cl)c1O | 3.7 µM | 88.5 µM | 23.9 | – | Non-toxic | Active
5 | CCCCCC(=O)c1c(O)c(Cl)c(C)c(Cl)c1O | 3.8 µM | 13.8 µM | 3.6 | – | – | –
6 | CCCCCC(=O)c1c(O)c(Cl)c(O)c(Cl)c1O | 9.9 µM | 102 µM | 10.3 | – | – | –
7 | CCCCC(=O)c1c(OC)c(Cl)c(OC)c(Cl)c1OC | 23.5 µM | 149 µM | 6.3 | – | – | –
8 | CCCCCC(=O)c1c(O)c(Br)c(OC)c(Br)c1O | 3.7 µM | 12.9 µM | 3.5 | – | – | –
9 | CCCC(=O)c1c(O)c(Cl)c(O)c(Cl)c1O | 21.5 µM | > 100 µM | >4.7 | – | – | –
10 | CCCCCCCCC(=O)c1c(O)c(Cl)c(O)c(Cl)c1O | 6.5 µM | 82.8 µM | 12.7 | – | – | –
11 | CCCC(=O)c1c(OC)c(Cl)c(OC)c(Cl)c1OC | 20.8 µM | 144 µM | 6.9 | – | – | –
12 | CCCCCCC(=O)c1c(OC)c(Cl)c(OC)c(Cl)c1OC | 16.8 µM | 140 µM | 8.3 | – | Non-toxic | Active
13 | CCCCCCc1c(O)c(Cl)c(OC)c(Cl)c1O | 58.6 µM | > 100 µM | >1.7 | – | – | –
14 | CCCCCC(=O)c1c(O)cc(OC)c(Cl)c1O | 4.6 µM | 8.7 µM | 1.9 | – | – | –
